Test results from ChEMBL document CHEMBL5325438 (Eur J Med Chem, 2023).
Activity calls are given as the source filed them. Square brackets hold non-standard residues; d marks the D form. Peptide text beside a SMILES is read from it. * marks the point of attachment. Cav = NC(N)=NOCC[C@H](N)C(=O)O; Tle = CC(C)(C)[C@H](N)C(=O)O; X1 = C[C@@H](CCCCN)C(=O)*

Columns and labels:
[1] = target: T1, Neurotensin receptor type 1 (Homo sapiens, UniProt P30989); assay: Agonist activity at human NTSR1 expressed in HEK293 cells assessed as Galphaq-mediated modulation of IP production by measuring maximal efficacy incubated for 90 mins by IP-one HTRF assay relative to full effect of (2S)-2-[[(2S,3S)-2-[[(2S)-2-[[(2S)-1-[(2S)-2-[[(2S)-2-amino-5-guanidino-pentanoyl]amino]-5-guanidino-pentanoyl]pyrrolidine-2-carbonyl]amino]-3-(4-hydroxyphenyl)propanoyl]amino]-3-methyl-pentanoyl]amino]-4-methyl-pentanoic acid; format: functional, cell-based; conditions: filed as agonist
[2] = tested on: HT-29; assay: Cytotoxicity against human HT-29 cells assessed as reduction in cell viability at 0.1 to 100 uM incubated for 24 hrs by MTT assay; format: toxicity, cell-based; conditions: ht-29, 24 h, dose 0.1-100 µM
How it was run: (§1)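 HepG2, MDA-MB-231 and HT-29 cells grown in DMEM/10% FBS with penicillin/streptomycin at 37 °C, 5% CO2. Exponential-phase cells seeded at 5000/well, left overnight, then exposed 24 h to peptide at 0.1–100 μM (from 1.0 mM PBS pH 7.4 stocks). Viability by MTT, as % of untreated control ± SD.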

[3] = tested on: MDA-MB-231; assay: Cytotoxicity against human MDA-MB-231 cells assessed as reduction in cell viability at 0.1 to 100 uM incubated for 24 hrs by MTT assay; format: toxicity, cell-based; conditions: mda-mb-231, 24 h, dose 0.1-100 µM; how it was run: as §1
[4] = target: T1, Neurotensin receptor type 1; assay: Binding affinity to human NTSR1 transfected in HEK293 cells assessed as inhibition constant incubated for 60 mins in the presence of [Leu3H]NT(8-13) by radioligand competition binding assay; format: cell-based
[5] = tested on: HepG2; assay: Cytotoxicity against human HepG2 cells assessed as reduction in cell viability at 0.1 to 100 uM incubated for 24 hrs by MTT assay; format: toxicity, cell-based; conditions: hepg2, 24 h, dose 0.1-100 µM; how it was run: as §1
[6] = target: Neurotensin receptor type 2 (Homo sapiens, UniProt O95665); assay: Binding affinity to human NTSR2 transfected in HEK293 cells assessed as inhibition constant incubated for 60 mins in the presence of [Leu3H]NT(8-13) by radioligand competition binding assay; format: cell-based
How it was run: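 IC50 from nonlinear regression, converted to Ki by Cheng–Prusoff; protein by Lowry. Means ± SEM of three (NTS1R) or four to five (NTS2R) experiments, each in triplicate. SI = Ki(NTS1R)/Ki(NTS2R).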

[7] = target: T1, Neurotensin receptor type 1; assay: Agonist activity at human NTSR1 expressed in HEK293 cells assessed as Galphaq-mediated modulation of IP production incubated for 90 mins by IP-one HTRF assay; format: functional, cell-based
[8] = tested on: HT-29; assay: Cytotoxicity against human HT-29 cells assessed as reduction in cell viability at 100 uM incubated for 24 hrs by MTT assay relative to control; format: toxicity, cell-based; conditions: ht-29, 24 h; how it was run: as §1
[9] = Toxicity in MPTP-induced parkinsons's disease BALB/c albino mouse model assessed as body weight loss at 10 mg/kg, ip preadministered with compound for 1 hrs followed by MPTP-addition and measured 10 days after first MPTP addition; format: organism-based; conditions: in vivo, 241 h
How it was run: (§2)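 Male BALB/c mice (n = 5/group) given peptide 10 mg/kg i.p. daily for 5 days, each dose followed 60 min later by MPTP 30 mg/kg i.p.; saline controls. Body weight recorded on days 1, 5 and 10.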

[10] = tested on: MDA-MB-231; assay: Cytotoxicity against human MDA-MB-231 cells assessed as reduction in cell viability at 100 uM incubated for 24 hrs by MTT assay relative to control; format: toxicity, cell-based; conditions: mda-mb-231, 24 h; how it was run: as §1
[11] = Stability of compound in PBS buffer assessed as parent compound remaining at pH 7.4 measured after 30 days by RP-HPLC/UV/Vis spectroscopic analysis; format: physicochemical; conditions: time 30 day, read-out: Stability
How it was run: (§3)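 Peptide at 50 μM in PBS at pH 2.0 or 7.4, stored at room temperature and 37 °C for 30 days; % peptide remaining reported.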

[12] = tested on: Mus musculus; assay: Neuroprotective activity against MPTP-induced neurotoxicity in BALB/c albino mouse model assessed as alleviation of MPTP-induced nigrostriatal dopaminergic neuronal damage by measuring increase in number of TH-postivie neurons in substantia nigra at 10 mg/kg, ip preadministered with compound for 1 hrs followed by MPTP addition and measured 11 days after first MPTP addition by immunohistological staining analysis (reference value: 66 +/- 1.41%); format: functional; conditions: time 265 hrs
How it was run: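 Same dosing as the behavioural study (peptide 10 mg/kg i.p., then MPTP 30 mg/kg i.p. 60 min later, 5 days; n = 5). Brains taken on day 11, fixed in 10% paraformaldehyde (pH 7.4, 0.1 M phosphate) overnight at 4 °C and paraffin-embedded. Substantia nigra sections stained with rabbit anti-TH (1:500). TH-positive cells counted, as % of saline control; ANOVA/Dunnett.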

[13] = tested on: Mus musculus; assay: Neuroprotective activity against MPTP-induced Parkinson's disease BALB/c albino mouse model assessed as restoration of step-through latency values at 10 mg/kg, ip preadministered with compound for 1 hrs followed by MPTP addition and measured 10 days after first MPTP addition by step-through passive avoidance test; format: functional, organism-based; conditions: time 241.0 hrs
How it was run: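 Male BALB/c mice (8–10 weeks, 30–35 g), n = 5/group, were dosed i.p. once daily for 5 days with peptide (10 mg/kg), then MPTP (30 mg/kg) 60 min later; controls received saline or MPTP alone. On day 10, the latency to enter the dark compartment was recorded (cut-off 180 s). Data are mean ± SEM, analysed by one-way ANOVA/Dunnett versus saline and MPTP groups.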

[14] = Permeability of compound in PBS buffer at pH 7.4 at 100 uM incubated for 4 hrs by PAMPA-BBB assay; format: ADME; conditions: read-out: permeability
How it was run: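 PAMPA-BBB with peptide at 100 μM in PBS, donor and acceptor both pH 7.4, 4 h at room temperature. Effective permeability Pe (×10⁻⁶ cm/s) and −log Pe reported as mean ± SEM of three independent experiments.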

[15] = Stability of compound in PBS buffer assessed as parent compound remaining at pH 2.0 measured after 30 days by RP-HPLC/UV/Vis spectroscopic analysis; format: physicochemical; conditions: time 30 day, read-out: Stability; how it was run: as §3
[16] = Stability of compound in PBS buffer assessed as parent compound remaining at pH 7.4 incubated for 24 hrs by UV/Vis spectroscopic analysis; format: physicochemical; conditions: read-out: Stability
How it was run: (§4)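 Peptide at 50 μM in PBS at pH 2.0 or 7.4, kept at 37 °C; short-term stability over 0–24 h followed by UV/Vis spectroscopy; % remaining reported.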

[17] = tested on: Mus musculus; assay: Neuroprotective activity against MPTP-induced Parkinson's disease BALB/c albino mouse model assessed as restoration of motor function by measuring increase in hanging time value at 10 mg/kg, ip preadministered with compound for 1 hrs followed by MPTP addition and measured 10 days after first MPTP addition by hanging test relative to control; format: functional; conditions: time 241 hrs
How it was run: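 Male BALB/c mice, 8–10 weeks old, 30–35 g, n = 5/group, trained 3 days on a horizontal wire (55 cm, 2.0 mm diameter, 37 cm high). Peptide 10 mg/kg i.p. daily for 5 days, with MPTP 30 mg/kg i.p. given 60 min later; saline controls. Hanging time tested on day 10; one-way ANOVA with Dunnett's test; mean ± SEM.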

[18] = Toxicity in MPTP-induced parkinsons's disease BALB/c albino mouse model assessed as body weight loss at 10 mg/kg, ip preadministered with compound for 1 hrs followed by MPTP-addition and measured 5 days after first MPTP addition; format: organism-based; conditions: in vivo, 121 h; how it was run: as §2
[19] = Stability of compound in PBS buffer assessed as parent compound remaining at pH 2.0 incubated for 24 hrs by UV/Vis spectroscopic analysis; format: physicochemical; conditions: read-out: Stability; how it was run: as §4
[20] = tested on: HepG2; assay: Cytotoxicity against human HepG2 cells assessed as reduction in cell viability at 100 uM incubated for 24 hrs by MTT assay relative to control; format: toxicity, cell-based; conditions: hepg2, 24 h; how it was run: as §1
[21] = organism: Homo sapiens; assay: Selectivity index, ratio of Ki for human NTSR1 transfected in HEK293 cells in the presence of [Leu3H]NT(8-13) to Ki for human NTSR2 transfected in HEK293 cells in the presence of [Leu3H]NT(8-13); format: cell-based
How it was run: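 Membranes from HEK293(T) cells transiently transfected with hNTS1R or hNTS2R; competition binding against [³H]NT(8–13). IC50 from nonlinear regression, converted to Ki by Cheng–Prusoff; protein by Lowry. Means ± SEM of three (NTS1R) or four to five (NTS2R) experiments, each in triplicate. SI = Ki(NTS1R)/Ki(NTS2R).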

[22] = target: T1, Neurotensin receptor type 1; assay: Binding affinity to human NTS1R assessed as dissociation constant

T1 sequence (P30989 whole entry): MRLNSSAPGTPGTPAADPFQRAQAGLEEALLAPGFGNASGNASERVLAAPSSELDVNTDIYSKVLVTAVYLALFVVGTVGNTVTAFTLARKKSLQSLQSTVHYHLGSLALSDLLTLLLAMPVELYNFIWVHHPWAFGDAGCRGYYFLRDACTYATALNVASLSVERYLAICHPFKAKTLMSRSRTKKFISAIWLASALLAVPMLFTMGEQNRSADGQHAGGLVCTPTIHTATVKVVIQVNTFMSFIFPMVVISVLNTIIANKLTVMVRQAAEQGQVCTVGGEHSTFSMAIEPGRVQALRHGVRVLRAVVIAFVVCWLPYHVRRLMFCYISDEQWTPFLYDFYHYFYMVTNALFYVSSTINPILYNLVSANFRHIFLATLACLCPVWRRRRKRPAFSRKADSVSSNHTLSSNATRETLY
Sequence of Neurotensin receptor type 2 (O95665 whole entry): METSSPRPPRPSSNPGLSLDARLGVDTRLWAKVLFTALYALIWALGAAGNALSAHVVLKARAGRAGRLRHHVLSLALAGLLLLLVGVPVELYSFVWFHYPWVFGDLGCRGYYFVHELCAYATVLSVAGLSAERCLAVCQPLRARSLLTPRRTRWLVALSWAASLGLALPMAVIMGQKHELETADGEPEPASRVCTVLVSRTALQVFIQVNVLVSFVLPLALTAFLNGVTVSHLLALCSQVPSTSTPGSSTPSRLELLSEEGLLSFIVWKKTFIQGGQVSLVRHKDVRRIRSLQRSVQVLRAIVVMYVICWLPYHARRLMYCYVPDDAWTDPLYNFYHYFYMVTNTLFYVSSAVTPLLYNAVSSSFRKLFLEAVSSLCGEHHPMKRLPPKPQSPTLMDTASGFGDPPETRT

## CC[C@H](C)[C@H](NC(=O)[C@H](Cc1ccc(O)cc1)NC(=O)[C@@H]1CCCN1)C(=O)N[C@@H](CC(C)C)C(=O)O (H-PYIL-OH)
[1]
  Emax: 100%
[2]
  Activity: Non-Toxic
[3]
  Activity: Non-Toxic
[4]
  Ki: > 50000 nM
[5]
  Activity: Non-Toxic
[6]
  Ki: > 50000 nM
[7]
  EC50: 3200 nM

## CC[C@H](C)[C@H](NC(=O)[C@H](Cc1ccc(O)cc1)NC(=O)[C@@H]1CCCN1C(=O)[C@H](CCCNC(=N)N)NC(=O)[C@@H](N)CCCNC(=N)N)C(=O)N[C@@H](CC(C)C)C(=O)O
[8]
  viability: 90.7%
[2]
  Activity: Non-Toxic
[9]
  Activity: Non-Toxic
[10]
  viability: 93.3%
[11]
  remaining at 720 h: 100%
[3]
  Activity: Non-Toxic
[12]
  Activity: 77.5%
[13]
  Activity: Active
[14]
  Papp at 4 h, 100 µM: 0.64 ×10⁻⁶ cm/s
[5]
  Activity: Non-Toxic
[15]
  remaining at 720 h: > 97%
[16]
  remaining at 24 h: 100%
[17]
  Activity: 31%
[18]
  Activity: Toxic
[19]
  remaining at 24 h: 100%
[20]
  viability: 96%

## CC[C@H](C)[C@H](NC(=O)[C@H](Cc1ccc(O)cc1)NC(=O)[C@@H]1CCCN1C(=O)[C@H](CCON=C(N)N)NC(=O)[C@@H](N)CCCCN)C(=O)N[C@@H](CC(C)C)C(=O)O (H-K[Cav]PYIL-OH)
[1]
  Emax: 97%
[21]
  Ratio Ki: 1.06
[8]
  viability: 94.6%
[9]
  Activity: Non-Toxic
[10]
  viability: 97.3%
[11]
  remaining at 720 h: > 100%
[12]
  Activity: 90%
[13]
  Activity: Active
[14]
  Papp at 4 h, 100 µM: 2.81 ×10⁻⁶ cm/s
[4]
  Ki: 6.9 nM
[15]
  remaining at 720 h: > 97%
[16]
  remaining at 24 h: 100%
[17]
  Activity: 87%
[6]
  Ki: 6.5 nM
[18]
  Activity: Toxic
[19]
  remaining at 24 h: 100%
[7]
  EC50: 0.82 nM
[20]
  viability: 95.1%

## CC[C@H](C)[C@H](NC(=O)[C@H](Cc1ccc(O)cc1)NC(=O)[C@@H]1CCCN1C(=O)[C@H](CCON=C(N)N)NC(=O)[C@@H](N)CCCN=C(N)N)C(=O)N[C@@H](CC(C)C)C(=O)O
[8]
  viability: 88.9%
[10]
  viability: 97.7%
[11]
  remaining at 720 h: > 95%
[14]
  Papp at 4 h, 100 µM: 0.89 ×10⁻⁶ cm/s
[15]
  remaining at 720 h: > 94%
[16]
  remaining at 24 h: 100%
[19]
  remaining at 24 h: 100%
[20]
  viability: 99.8%

## CC[C@H](C)[C@H](NC(=O)[C@H](Cc1ccc(O)cc1)NC(=O)[C@@H]1CCCN1C(=O)[C@H](CCON=C(N)N)NC(=O)[C@@H](N)CCON=C(N)N)C(=O)N[C@@H](CC(C)C)C(=O)O
[2]
  Activity: Non-Toxic
[3]
  Activity: Non-Toxic
[5]
  Activity: Non-Toxic

## CC[C@H](C)[C@H](NC(=O)[C@H](Cc1ccc(O)cc1)NC(=O)[C@@H]1CCCN1C(=O)[C@H](CCCCN)NC(=O)[C@@H](N)CCON=C(N)N)C(=O)N[C@@H](CC(C)C)C(=O)O (H-[Cav]KPYIL-OH)
[1]
  Emax: 99%
[21]
  Ratio Ki: 1.07
[2]
  Activity: Non-Toxic
[3]
  Activity: Non-Toxic
[4]
  Ki: 15 nM
[5]
  Activity: Non-Toxic
[6]
  Ki: 14 nM
[7]
  EC50: 0.85 nM

## CC[C@H](C)[C@H](NC(=O)[C@H](Cc1ccc(O)cc1)NC(=O)[C@@H]1CCCN1C(=O)[C@H](CCCN=C(N)N)NC(=O)[C@@H](N)CCON=C(N)N)C(=O)N[C@@H](CC(C)C)C(=O)O
[2]
  Activity: Non-Toxic
[3]
  Activity: Non-Toxic
[5]
  Activity: Non-Toxic

## CC(C)C[C@H](NC(=O)[C@@H](NC(=O)[C@H](Cc1ccc(O)cc1)NC(=O)[C@@H]1CCCN1C(=O)[C@H](CCCNC(=N)N)NC(=O)[C@@H](C)CCCCN)C(C)(C)C)C(=O)O (X1-RPY[Tle]L-OH)
[22]
  Kd: 5.71 nM
